Consider 21 compounds from ChEMBL document CHEMBL4477266, “Discovery of N-(benzyloxy)-1,3-diphenyl-1H-pyrazole-4-carboxamide derivatives as potential antiproliferative agents by inhibiting MEK” (Bioorg Med Chem, 2016).

The structures appear in SMILES notation.

The subject of series [1] is HeLa. The series can be described thus: Antiproliferative activity against human HeLa cells after 48 hrs in presence of 10% FBS by MTT method. In kind it is functional. The procedure, abridged: (§1)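 Cells were grown to log phase in DMEM with 10% fetal bovine serum at 37 °C under humidified 5% CO₂. They were seeded at 10⁵ cells/well and left 24 h to reattach. Compounds were added at increasing concentrations with 10% FBS for 48 h. Values are the mean of three independent experiments, each run in triplicate.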
Background: Formazan colour is commonly taken as a measure of viable cells.

In series [2] the test system is A549. The series can be described thus: Antiproliferative activity against human A549 cells after 48 hrs in presence of 10% FBS by MTT method. As to conditions: A549, 48 h. Type of series: functional. The procedure, abridged:
as §1

Series [3] relates to MCF7. The series can be described thus: Antiproliferative activity against human MCF7 cells after 48 hrs in presence of 10% FBS by MTT method. In kind it is functional. As to conditions: MCF7, 48 h. The procedure, abridged:
as §1

Series [4] in a line: Antiproliferative activity against human 293T cells after 48 hrs in presence of 10% FBS by MTT method. In kind it is cell-based. As to conditions: 293T (HEK-293T) cells. An outline of the steps:
as §1

The target of series [5] is Epidermal growth factor receptor (Homo sapiens, UniProt P00533). Kind of series: Inhibition of EGFR (unknown origin).
Epidermal growth factor receptor, sequence (P00533 whole entry): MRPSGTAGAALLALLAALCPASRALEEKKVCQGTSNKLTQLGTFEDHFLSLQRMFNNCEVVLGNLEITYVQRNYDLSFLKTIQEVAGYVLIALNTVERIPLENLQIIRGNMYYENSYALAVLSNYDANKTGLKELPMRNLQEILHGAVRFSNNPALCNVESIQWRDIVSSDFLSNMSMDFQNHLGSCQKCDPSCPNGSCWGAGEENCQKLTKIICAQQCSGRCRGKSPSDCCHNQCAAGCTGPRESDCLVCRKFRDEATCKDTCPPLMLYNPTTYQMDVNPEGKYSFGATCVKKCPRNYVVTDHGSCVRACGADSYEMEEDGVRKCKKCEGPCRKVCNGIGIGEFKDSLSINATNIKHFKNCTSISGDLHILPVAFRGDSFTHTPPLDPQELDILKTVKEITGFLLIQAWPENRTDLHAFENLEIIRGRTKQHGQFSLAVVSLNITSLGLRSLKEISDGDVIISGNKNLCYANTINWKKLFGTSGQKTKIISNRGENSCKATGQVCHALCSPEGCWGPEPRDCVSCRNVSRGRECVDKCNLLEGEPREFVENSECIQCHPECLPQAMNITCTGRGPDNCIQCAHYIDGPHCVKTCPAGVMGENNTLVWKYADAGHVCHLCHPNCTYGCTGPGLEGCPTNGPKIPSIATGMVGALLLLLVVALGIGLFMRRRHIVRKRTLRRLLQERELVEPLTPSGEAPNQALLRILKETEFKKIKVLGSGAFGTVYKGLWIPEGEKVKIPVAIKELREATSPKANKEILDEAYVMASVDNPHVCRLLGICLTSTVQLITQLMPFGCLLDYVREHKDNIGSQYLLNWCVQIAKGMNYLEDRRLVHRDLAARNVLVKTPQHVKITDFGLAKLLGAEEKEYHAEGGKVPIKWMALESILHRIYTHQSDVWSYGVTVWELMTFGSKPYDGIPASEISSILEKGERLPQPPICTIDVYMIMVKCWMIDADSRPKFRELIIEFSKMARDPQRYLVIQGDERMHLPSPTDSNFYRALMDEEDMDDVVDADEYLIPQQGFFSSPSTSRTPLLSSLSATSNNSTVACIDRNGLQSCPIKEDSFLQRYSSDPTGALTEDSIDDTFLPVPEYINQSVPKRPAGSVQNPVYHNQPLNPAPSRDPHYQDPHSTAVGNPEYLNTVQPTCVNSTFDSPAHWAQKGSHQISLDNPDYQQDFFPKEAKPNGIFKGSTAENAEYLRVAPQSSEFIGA
Series [6] has as its target T1, Dual specificity mitogen-activated protein kinase kinase 1 (Homo sapiens, UniProt Q02750). Kind of series: Inhibition of recombinant full length human N-terminal GST-tagged C-terminal His6-tagged MEK1 expressed in Escherichia coli using myelin basic protein as substrate in presence of activated BRAF and ERK2 by ELISA. On the technique in general: ELISA stands for enzyme-linked immunosorbent assay.
Target sequence in this assay (Q02750 whole entry): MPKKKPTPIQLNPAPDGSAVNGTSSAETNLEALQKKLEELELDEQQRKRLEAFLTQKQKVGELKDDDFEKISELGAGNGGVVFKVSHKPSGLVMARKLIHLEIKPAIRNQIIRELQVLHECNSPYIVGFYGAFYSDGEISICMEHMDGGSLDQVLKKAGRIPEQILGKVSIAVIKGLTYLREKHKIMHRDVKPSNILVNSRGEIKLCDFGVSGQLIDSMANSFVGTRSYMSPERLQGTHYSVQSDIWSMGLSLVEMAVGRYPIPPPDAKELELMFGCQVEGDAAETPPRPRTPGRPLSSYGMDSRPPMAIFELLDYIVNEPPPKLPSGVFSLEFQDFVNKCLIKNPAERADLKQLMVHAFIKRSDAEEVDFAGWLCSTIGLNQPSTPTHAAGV

The target in series [7] is Focal adhesion kinase 1 (Homo sapiens, UniProt Q05397). The series can be described thus: Inhibition of FAK in human MCF7 cells. In kind it is cell-based.
Focal adhesion kinase 1, sequence (Q05397 whole entry): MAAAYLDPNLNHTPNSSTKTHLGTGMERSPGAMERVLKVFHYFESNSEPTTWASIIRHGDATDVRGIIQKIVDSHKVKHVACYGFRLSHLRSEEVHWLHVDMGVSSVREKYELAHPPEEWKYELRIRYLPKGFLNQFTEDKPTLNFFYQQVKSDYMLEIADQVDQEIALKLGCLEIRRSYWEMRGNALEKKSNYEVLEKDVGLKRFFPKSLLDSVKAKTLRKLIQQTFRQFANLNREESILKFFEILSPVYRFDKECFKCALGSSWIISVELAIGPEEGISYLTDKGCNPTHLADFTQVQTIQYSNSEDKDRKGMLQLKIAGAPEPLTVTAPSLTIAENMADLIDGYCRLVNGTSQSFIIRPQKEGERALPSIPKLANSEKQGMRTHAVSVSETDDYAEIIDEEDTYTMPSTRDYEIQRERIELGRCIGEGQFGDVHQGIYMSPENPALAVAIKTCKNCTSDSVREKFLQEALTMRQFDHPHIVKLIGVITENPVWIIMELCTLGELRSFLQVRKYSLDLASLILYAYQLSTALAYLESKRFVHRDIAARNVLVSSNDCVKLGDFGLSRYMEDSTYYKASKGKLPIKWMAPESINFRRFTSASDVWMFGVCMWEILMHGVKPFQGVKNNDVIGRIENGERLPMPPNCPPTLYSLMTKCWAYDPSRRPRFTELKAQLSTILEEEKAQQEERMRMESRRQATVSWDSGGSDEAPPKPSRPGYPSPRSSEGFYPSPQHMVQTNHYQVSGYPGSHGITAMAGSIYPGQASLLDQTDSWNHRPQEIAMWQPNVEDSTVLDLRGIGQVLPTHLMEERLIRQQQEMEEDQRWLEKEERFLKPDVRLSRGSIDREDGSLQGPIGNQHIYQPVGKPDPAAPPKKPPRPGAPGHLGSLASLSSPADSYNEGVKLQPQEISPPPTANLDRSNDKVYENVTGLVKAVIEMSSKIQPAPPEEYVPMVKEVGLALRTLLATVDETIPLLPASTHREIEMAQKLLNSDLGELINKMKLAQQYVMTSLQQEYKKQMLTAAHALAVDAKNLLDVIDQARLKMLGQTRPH
Series [8] concerns the target Vascular endothelial growth factor receptor 2 (Homo sapiens, UniProt P35968). The series can be described thus: Inhibition of VEGFR2 (unknown origin).
For series [9], the target named is Receptor tyrosine-protein kinase erbB-2 (Homo sapiens, UniProt P04626). The series can be described thus: Inhibition of HER2 (unknown origin).
Receptor tyrosine-protein kinase erbB-2, sequence (P04626 whole entry): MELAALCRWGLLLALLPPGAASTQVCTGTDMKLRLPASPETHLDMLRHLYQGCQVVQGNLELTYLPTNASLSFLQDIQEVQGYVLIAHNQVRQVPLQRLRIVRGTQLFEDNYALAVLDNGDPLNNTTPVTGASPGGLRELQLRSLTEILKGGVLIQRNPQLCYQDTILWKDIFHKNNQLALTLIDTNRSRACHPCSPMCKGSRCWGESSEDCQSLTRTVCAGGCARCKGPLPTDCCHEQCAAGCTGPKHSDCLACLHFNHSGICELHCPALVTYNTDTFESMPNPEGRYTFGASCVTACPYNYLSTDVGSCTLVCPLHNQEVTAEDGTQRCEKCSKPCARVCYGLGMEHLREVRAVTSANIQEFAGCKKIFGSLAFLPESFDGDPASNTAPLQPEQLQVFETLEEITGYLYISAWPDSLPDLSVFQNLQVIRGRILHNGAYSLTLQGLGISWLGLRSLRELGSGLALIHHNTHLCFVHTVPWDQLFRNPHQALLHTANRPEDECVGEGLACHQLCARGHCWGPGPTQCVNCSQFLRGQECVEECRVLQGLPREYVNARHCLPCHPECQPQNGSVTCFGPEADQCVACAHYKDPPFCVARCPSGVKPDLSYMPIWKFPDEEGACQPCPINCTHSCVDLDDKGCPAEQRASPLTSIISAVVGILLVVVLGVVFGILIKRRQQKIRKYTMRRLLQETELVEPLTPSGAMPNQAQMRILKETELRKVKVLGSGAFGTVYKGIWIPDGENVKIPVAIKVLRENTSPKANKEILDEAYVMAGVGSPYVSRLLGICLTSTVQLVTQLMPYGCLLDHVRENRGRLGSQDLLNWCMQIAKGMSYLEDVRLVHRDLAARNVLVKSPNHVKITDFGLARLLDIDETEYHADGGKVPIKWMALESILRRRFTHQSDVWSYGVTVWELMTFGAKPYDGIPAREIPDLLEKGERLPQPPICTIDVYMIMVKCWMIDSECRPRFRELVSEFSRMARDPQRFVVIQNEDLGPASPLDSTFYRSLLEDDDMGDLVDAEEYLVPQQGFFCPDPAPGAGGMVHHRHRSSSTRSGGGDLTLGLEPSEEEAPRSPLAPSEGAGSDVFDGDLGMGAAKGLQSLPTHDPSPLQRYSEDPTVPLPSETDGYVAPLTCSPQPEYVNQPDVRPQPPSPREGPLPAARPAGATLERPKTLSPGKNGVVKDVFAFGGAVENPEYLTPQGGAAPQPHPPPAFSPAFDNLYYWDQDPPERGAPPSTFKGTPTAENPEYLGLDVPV
For series [10], the target named is T2, Aurora kinase A (Homo sapiens, UniProt O14965).
T2 sequence (O14965 whole entry): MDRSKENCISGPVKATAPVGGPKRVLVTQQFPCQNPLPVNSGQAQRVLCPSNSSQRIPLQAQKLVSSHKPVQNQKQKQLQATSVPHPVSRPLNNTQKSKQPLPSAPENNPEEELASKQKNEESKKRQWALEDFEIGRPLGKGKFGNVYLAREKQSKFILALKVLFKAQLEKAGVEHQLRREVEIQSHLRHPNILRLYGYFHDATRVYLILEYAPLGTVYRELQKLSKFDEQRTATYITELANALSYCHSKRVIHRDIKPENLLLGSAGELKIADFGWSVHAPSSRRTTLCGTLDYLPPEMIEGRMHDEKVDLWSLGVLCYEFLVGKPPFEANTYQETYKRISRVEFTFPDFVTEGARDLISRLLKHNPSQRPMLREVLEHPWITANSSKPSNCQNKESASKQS
Kind of series: Inhibition of Aurora A (unknown origin).

Series [11] deals with T1, Dual specificity mitogen-activated protein kinase kinase 1. The series can be described thus: Inhibition of MEK1 in […] human A549 cells assessed as reduction in ERK1/2 phosphorylation by ELISA. Type of series: cell-based.
Target sequence in this assay (Q02750 whole entry, looked up, change not shown): as the sequence (Q02750 whole entry) above

The GI50 is the concentration at which growth is held to half of that of the control. By CC50 is commonly meant the concentration at which the toxic effect on the cells reaches its halfway point. With `O=C(NOCc1ccccc1F)c1cn(-c2ccc(Cl)cc2)nc1-c1ccccc1`, the GI50 in series [1] turned out to be 4.17 µM; in [2], 12.1 µM; in [3] it was 15.1 µM. Moreover, in series [4], the CC50 at 48 h was found to be 126 µM.
`Cc1ccc(-n2cc(C(=O)NOCc3ccc(Cl)cc3Cl)c(-c3ccccc3)n2)cc1`: the 50% growth inhibitory concentration (GI50) in series [1] came out at 2.04 µM; in series [2], 1.08 µM; in [3], 2.31 µM. Moreover, the CC50 at 48 h in series [4] is 39.6 µM.
In the case of `Cc1ccc(-n2cc(C(=O)NOCc3ccccc3)c(-c3ccccc3)n2)cc1`, the concentration for 50% growth inhibition (GI50) in series [1] came out at 6.69 µM; in [2] it was 1.14 µM; in series [3] it was 1.87 µM. In addition, in series [4], the CC50 at 48 h turned out to be 40.8 µM.
Taken in the same sequence, the figures for `O=C(NOCc1ccccc1F)c1cn(-c2ccccc2)nc1-c1ccccc1` were 11.8 µM, 5.94 µM, 16.1 µM and 75.7 µM.
For `O=C(NOCc1ccccc1)c1cn(-c2ccccc2)nc1-c1ccccc1` the same measures were 8.83 µM, 5 µM, 13.4 µM and 122 µM.
For `COc1ccc(-n2cc(C(=O)NOCc3ccccc3)c(-c3ccccc3)n2)cc1`, the GI50 came out at 2.64 µM in series [1], 1.94 µM in series [2] and 2.77 µM in series [3]. Also, the CC50 at 48 h in series [4] came to 201 µM.
Taken in the same sequence, the figures for `O=C(NOCc1ccc(Cl)cc1Cl)c1cn(-c2ccc(Cl)cc2)nc1-c1ccccc1` were 5.16 µM, 13.1 µM, 16.2 µM and 46.3 µM.
Taken in the same sequence, the figures for `COc1ccc(-n2cc(C(=O)NOCc3ccccc3F)c(-c3ccccc3)n2)cc1` were 2.9 µM, 2.16 µM, 6 µM and 24.6 µM.
For `O=C(NOCc1ccc(Cl)cc1Cl)c1cn(-c2ccccc2)nc1-c1ccccc1` the same measures were 5.1 µM, 7.35 µM, 9.66 µM and 40.2 µM.
Regarding `O=C(NOCc1ccccc1Cl)c1cn(-c2ccc(F)cc2)nc1-c1ccccc1`, the concentration for 50% growth inhibition (GI50) in series [1] was 36.4 µM; in series [2] it was 8.33 µM; in series [3], 11.4 µM. Also, the CC50 at 48 h in [4] is 44.7 µM.
Taken in the same sequence, the figures for `O=C(NOCc1ccccc1Cl)c1cn(-c2ccccc2)nc1-c1ccccc1` were 17.8 µM, 10.3 µM, 7.41 µM and 82 µM.
As usually defined, the IC50 is the midpoint of a concentration-inhibition curve. As to `Cc1ccc(-n2cc(C(=O)NOCc3ccccc3F)c(-c3ccccc3)n2)cc1`, the IC50 was above 25 µM in series [5]; 91 nM in series [6]; 15.6 µM in [7]; above 25 µM in series [8]; above 25 µM in series [9]; 8.3 µM in series [10]. Further, the IC50 in series [11] stood at 610 nM. Also, the concentration for 50% growth inhibition (GI50) in [1] turned out to be 1.18 µM; in [2] it was 0.26 µM; in [3], 2.11 µM. The CC50 at 48 h in series [4] is 20.6 µM.
For the compound `O=C(NOCc1ccc(Cl)cc1Cl)c1cn(-c2ccc(F)cc2)nc1-c1ccccc1`, the concentration for 50% growth inhibition (GI50) in [1] amounted to 7.35 µM; in [2] it was 14 µM; in series [3] it was 25.3 µM. Also, the half-maximal cytotoxic concentration (CC50) at 48 h in series [4] came to 45 µM.
For `O=C(NOCc1ccccc1)c1cn(-c2ccc(F)cc2)nc1-c1ccccc1`, the GI50 worked out at 6.11 µM in [1], 10.4 µM in series [2] and 15.3 µM in series [3]. Also, the CC50 at 48 h in series [4] came out at 217 µM.
Taken in the same sequence, the figures for `COc1ccc(-n2cc(C(=O)NOCc3ccc(Cl)cc3Cl)c(-c3ccccc3)n2)cc1` were 5.75 µM, 3.83 µM, 2.57 µM and 545 µM.
For `COc1ccc(-n2cc(C(=O)NOCc3ccccc3Cl)c(-c3ccccc3)n2)cc1` the same measures were 3.48 µM, 2.45 µM, 3.73 µM and 586 µM.
For `O=C(NOCc1ccccc1F)c1cn(-c2ccc(F)cc2)nc1-c1ccccc1` the same measures were 10.3 µM, 17.5 µM, 12 µM and 147 µM.
Take `Cc1ccc(-n2cc(C(=O)NOCc3ccccc3Cl)c(-c3ccccc3)n2)cc1`: the 50% growth inhibitory concentration (GI50) in series [1] was found to be 4.68 µM; in series [2], 0.38 µM; in series [3], 2.64 µM. Further, in series [4], the CC50 at 48 h came to 38.7 µM.
For the compound `O=C(NOCc1ccccc1Cl)c1cn(-c2ccc(Cl)cc2)nc1-c1ccccc1`, the GI50 in series [1] worked out at 8.85 µM; in [2], 15.5 µM; in series [3], 16.1 µM. The half-maximal cytotoxic concentration (CC50) at 48 h in series [4] worked out at 129 µM.
For `O=C(NOCc1ccccc1)c1cn(-c2ccc(Cl)cc2)nc1-c1ccccc1` the same measures were 8.35 µM, 13 µM, 10.8 µM and 51.9 µM.
Turning to `COc1cc2ncnc(Nc3ccc(F)c(Cl)c3)c2cc1OCCCN1CCOCC1` [GEFITINIB], in series [2], the GI50 is 2.86 µM.
